Each molecule was assayed against Transient receptor potential cation channel subfamily V member 1 (Rattus norvegicus, UniProt O35433) (assay: Antagonist activity at TRPV1 in Sprague-Dawley rat DRG neurons assessed as inhibition of capsaicin-induced [45]Ca2+ uptake).
Type: functional
How it was run: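 Neonatal rat DRG neurons from all spinal levels were dissociated with collagenase/trypsin, then grown 3 days on poly-D-ornithine (1500–1700 neurons/well) in DME/F12 with 10% horse serum and C6-conditioned medium, with cytosine arabinoside for the first 2 days. Cells were exposed to ⁴⁵Ca²⁺, 0.5 capsaicin and compound for 10 min at room temperature, lysed in 0.3% SDS, and scintillation-counted. IC50 = 50% reduction of capsaicin response.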

Sequence of Transient receptor potential cation channel subfamily V member 1 (O35433 whole entry): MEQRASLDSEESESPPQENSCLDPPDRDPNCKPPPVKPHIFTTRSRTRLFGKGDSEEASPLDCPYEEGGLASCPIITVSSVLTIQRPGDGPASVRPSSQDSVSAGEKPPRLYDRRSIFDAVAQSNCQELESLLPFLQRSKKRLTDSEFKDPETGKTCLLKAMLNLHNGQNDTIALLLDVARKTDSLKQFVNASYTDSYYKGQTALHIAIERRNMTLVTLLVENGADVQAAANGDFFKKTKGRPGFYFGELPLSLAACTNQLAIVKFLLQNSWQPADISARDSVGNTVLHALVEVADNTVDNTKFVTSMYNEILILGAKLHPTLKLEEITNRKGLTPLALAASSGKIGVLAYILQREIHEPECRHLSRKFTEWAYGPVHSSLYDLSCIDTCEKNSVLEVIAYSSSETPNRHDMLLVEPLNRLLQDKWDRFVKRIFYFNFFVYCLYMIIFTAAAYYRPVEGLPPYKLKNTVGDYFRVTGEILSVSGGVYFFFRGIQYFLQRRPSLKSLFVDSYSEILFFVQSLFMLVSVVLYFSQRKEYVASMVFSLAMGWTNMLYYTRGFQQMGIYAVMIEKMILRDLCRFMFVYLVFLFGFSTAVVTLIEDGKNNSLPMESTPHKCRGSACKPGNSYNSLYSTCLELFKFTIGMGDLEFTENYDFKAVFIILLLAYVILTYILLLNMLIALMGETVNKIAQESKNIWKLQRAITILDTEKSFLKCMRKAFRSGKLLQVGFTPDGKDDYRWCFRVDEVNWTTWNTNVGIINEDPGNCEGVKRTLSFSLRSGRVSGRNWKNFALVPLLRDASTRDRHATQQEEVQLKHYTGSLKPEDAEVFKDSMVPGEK

SMILES	IC50
C=Cc1cc(CNC(=S)CCc2ccc(C(C)(C)C)cc2)cc(F)c1NS(C)(=O)=O	32 nM
CC(=O)c1cc(CNC(=S)CCc2ccc(C(C)(C)C)cc2)ccc1NS(C)(=O)=O	1000 nM
CC(C)(C)c1ccc(CCC(=S)NCc2cc(F)c(NS(C)(=O)=O)c(C#N)c2)cc1	28 nM
CC(C)(C)c1ccc(CCC(=S)NCc2ccc(NS(C)(=O)=O)c([N+](=O)[O-])c2)cc1	72 nM
CC(C)(C)c1ccc(CCC(=S)NCc2ccc(NS(C)(=O)=O)cc2Cl)cc1	3500 nM
C=Cc1cc(CNC(=S)CCc2ccc(C(C)(C)C)cc2)ccc1NS(C)(=O)=O	61 nM
CC(C)(C)c1ccc(CCC(=S)NCc2ccc(NS(C)(=O)=O)cc2C(F)(F)F)cc1	2400 nM
COC(=O)c1cc(CNC(=S)CCc2ccc(C(C)(C)C)cc2)ccc1NS(C)(=O)=O	3700 nM
CC(C)(C)c1ccc(CCC(=S)NCc2cc(F)c(NS(C)(=O)=O)c(C3CC3)c2)cc1	270 nM
CC(C)(C)c1ccc(CCC(=S)NCc2ccc(NS(C)(=O)=O)c(F)c2)cc1	40 nM
CC(C)(C)c1ccc(CCC(=S)NCc2ccc(NS(C)(=O)=O)c(Cl)c2)cc1	96 nM
Cc1cc(CNC(=O)CCc2ccc(C(C)(C)C)cc2)cc(Cl)c1NS(C)(=O)=O	100 nM
CCc1cc(CNC(=S)CCc2ccc(C(C)(C)C)cc2)ccc1NS(C)(=O)=O	240 nM
Cc1cc(CNC(=S)CCc2ccc(C(C)(C)C)cc2)ccc1NS(C)(=O)=O	60 nM
CC(C)(C)c1ccc(CCC(=S)NCc2ccc(NS(C)(=O)=O)c(C(=O)O)c2)cc1	22600 nM
C#Cc1cc(CNC(=S)CCc2ccc(C(C)(C)C)cc2)cc(F)c1NS(C)(=O)=O	75 nM
CC(C)(C)c1ccc(CCC(=S)NCc2ccc(NS(C)(=O)=O)c(C#N)c2)cc1	55 nM
CC(C)(C)c1ccc(CCC(=O)NCc2cc(F)c(NS(C)(=O)=O)c(C3CC3)c2)cc1	360 nM
Cc1cc(CNC(=S)CCc2ccc(C(C)(C)C)cc2)cc(Cl)c1NS(C)(=O)=O	80 nM
Cc1cc(CNC(=O)CCc2ccc(C(C)(C)C)cc2)cc(C)c1NS(C)(=O)=O	620 nM
CC(C)(C)c1ccc(CCC(=S)NCc2ccc(NS(C)(=O)=O)c(C(F)(F)F)c2)cc1	940 nM
CC(C)(C)c1ccc(CCC(=S)NCc2ccc(NS(C)(=O)=O)c(I)c2)cc1	300 nM
Cc1cc(CNC(=S)CCc2ccc(C(C)(C)C)cc2)cc(C)c1NS(C)(=O)=O	2900 nM

From ChEMBL document CHEMBL1153104, “Synthesis and structural optimization of multiple H-bonding region of diarylalkyl (thio)amides as novel TRPV1 antagonists” (Bioorg Med Chem, 2009)
